Source: ChEMBL document CHEMBL1933030, “Conjugation of spermine enhances cellular uptake of the stapled peptide-based inhibitors of p53-Mdm2 interaction” (Bioorg Med Chem Lett, 2011)
pIC50: −log10 of the molar value.

Experiments:
[1] = test system: HeLa; test: Cellular uptake in human HeLa cells at 10 uM after 2 hrs by FACS analysis relative to control; assay type: ADME, cell-based
How it was run: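 HeLa cells were exposed to fluorescein-labelled peptides at 10 μM and analysed by flow cytometry (FACS). Uptake was read as mean cellular fluorescence, shown as representative histograms, and normalized for comparison between peptides.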

[2] = target: Tumour suppressor p53/oncoprotein Mdm2 (Homo sapiens, UniProt Q00987); test: Inhibition of p53-MDM2 interaction by ELISA; assay type: protein assay
Chain of Tumour suppressor p53/oncoprotein Mdm2 (P04637 whole entry): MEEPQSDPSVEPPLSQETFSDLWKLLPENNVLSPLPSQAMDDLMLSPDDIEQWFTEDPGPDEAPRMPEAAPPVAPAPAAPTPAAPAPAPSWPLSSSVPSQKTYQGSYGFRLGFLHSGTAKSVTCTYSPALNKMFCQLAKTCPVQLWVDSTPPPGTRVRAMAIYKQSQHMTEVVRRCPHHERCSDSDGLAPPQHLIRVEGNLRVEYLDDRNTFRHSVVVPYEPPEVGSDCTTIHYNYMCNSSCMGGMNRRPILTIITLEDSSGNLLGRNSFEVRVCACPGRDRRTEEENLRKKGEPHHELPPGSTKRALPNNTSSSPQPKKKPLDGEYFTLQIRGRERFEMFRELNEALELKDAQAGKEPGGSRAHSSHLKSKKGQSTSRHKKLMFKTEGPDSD
Chain of Tumour suppressor p53/oncoprotein Mdm2 (Q00987 whole entry): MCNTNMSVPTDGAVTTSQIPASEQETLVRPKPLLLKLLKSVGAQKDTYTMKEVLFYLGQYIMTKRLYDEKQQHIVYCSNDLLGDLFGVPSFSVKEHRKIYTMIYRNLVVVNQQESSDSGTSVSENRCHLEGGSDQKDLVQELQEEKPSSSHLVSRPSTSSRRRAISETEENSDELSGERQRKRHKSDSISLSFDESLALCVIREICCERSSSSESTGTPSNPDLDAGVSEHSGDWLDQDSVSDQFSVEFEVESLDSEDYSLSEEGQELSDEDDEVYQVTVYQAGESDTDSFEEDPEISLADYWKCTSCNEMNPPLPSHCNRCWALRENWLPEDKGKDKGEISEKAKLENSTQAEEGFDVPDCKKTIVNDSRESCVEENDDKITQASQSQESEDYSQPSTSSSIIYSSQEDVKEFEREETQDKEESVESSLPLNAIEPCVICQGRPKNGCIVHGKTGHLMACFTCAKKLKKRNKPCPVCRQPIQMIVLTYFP

Drug uptake [1] | pIC50 [2] | SMILES
4.5% |  | CC(C)C[C@H](NC(=O)CCCCCNC(=O)c1ccccc1-c1c2ccc(=O)cc-2oc2cc(O)ccc12)C(=O)N[C@H](C(=O)N[C@@H](Cc1ccccc1)C(=O)N[C@@H](CS)C(=O)N[C@@H](Cc1cnc[nH]1)C(=O)N[C@@H](Cc1ccc(O)cc1)C(=O)N[C@@H](Cc1c[nH]c2ccccc12)C(=O)N[C@@H](C)C(=O)N[C@@H](CCC(N)=O)C(=O)N[C@@H](CC(C)C)C(=O)N[C@@H](CS)C(=O)N[C@@H](CO)C(N)=O)[C@@H](C)O
 | 7.24 | CC(=O)N[C@@H](CC(C)C)C(=O)N[C@H](C(=O)N[C@@H](Cc1ccccc1)C(=O)N[C@@H](CS)C(=O)N[C@@H](Cc1cnc[nH]1)C(=O)N[C@@H](Cc1ccc(O)cc1)C(=O)N[C@@H](Cc1c[nH]c2ccccc12)C(=O)N[C@@H](C)C(=O)N[C@@H](CCC(N)=O)C(=O)N[C@@H](CC(C)C)C(=O)N[C@@H](CS)C(=O)N[C@@H](CO)C(N)=O)[C@@H](C)O
 | 7.89 | CC(=O)N[C@@H](CC(C)C)C(=O)N[C@H](C(=O)N[C@@H](Cc1ccccc1)C(=O)N[C@H](CS)C(=O)N[C@@H](Cc1cnc[nH]1)C(=O)N[C@@H](Cc1ccc(O)cc1)C(=O)N[C@@H](Cc1c[nH]c2ccccc12)C(=O)N[C@@H](C)C(=O)N[C@@H](CCC(N)=O)C(=O)N[C@@H](CC(C)C)C(=O)N[C@@H](CS)C(=O)N[C@@H](CO)C(N)=O)[C@@H](C)O
3.3% |  | CC(C)C[C@H](NC(=O)CCCCCNC(=O)c1ccccc1-c1c2ccc(=O)cc-2oc2cc(O)ccc12)C(=O)N[C@H](C(=O)N[C@@H](Cc1ccccc1)C(=O)N[C@H](CS)C(=O)N[C@@H](Cc1cnc[nH]1)C(=O)N[C@@H](Cc1ccc(O)cc1)C(=O)N[C@@H](Cc1c[nH]c2ccccc12)C(=O)N[C@@H](C)C(=O)N[C@@H](CCC(N)=O)C(=O)N[C@@H](CC(C)C)C(=O)N[C@@H](CS)C(=O)N[C@@H](CO)C(N)=O)[C@@H](C)O
